Measured values published in ChEMBL document CHEMBL4011629, “New Disubstituted Quindoline Derivatives Inhibiting Burkitt's Lymphoma Cell Proliferation by Impeding c-MYC Transcription” (J Med Chem, 2017).
Calls of active or inactive are those of the source. No cut-off for these calls is given here.

How the values were obtained:
[1] = Binding affinity to 5'-FAM labeled c-Myc Pu27 G-quadruplex DNA (unknown origin) in presence of K+ ions by MST analysis
Summary of the method: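 The DNA was annealed at 95 °C for 5 min, slowly cooled and held at 4 °C overnight. Ligand was run as a 12-point series, 0–20 μM for Pu27 and up to 200 μM for duplex. MST was measured, and KD was fitted to a Hill model from three replicates.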

[2] = Inhibition of NM23-H2 binding to 5'-FAM labeled c-Myc Pu27 G-quadruplex DNA (unknown origin) at 10 uM preincubated for 1 hr followed by NM23-H2 addition by electrophoretic mobility shift assay relative to control
Summary of the method: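 Annealed labeled Pu27 (1.5 μM) preincubated 1 h at 25 °C with 10 μM ligand or 5% DMSO. Recombinant His-tagged NM23-H2 (0.5 μM, E. coli BL21, nickel-purified) then added for 1 h at 37 °C. Complexes resolved on 5% native polyacrylamide gel in 0.5× TBE at 4 °C. Inhibition taken as loss of complex band intensity versus no-compound band set at 100%. Run three times.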

[3] = Inhibition of NM23-H2 binding to 5'-FAM labeled c-Myc Pu27 G-quadruplex DNA (unknown origin) preincubated for 1 hr followed by NM23-H2 addition by electrophoretic mobility shift assay
Summary of the method: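 Annealed labelled Pu27 (1.5 μM) was preincubated with 10 μM agent or 5% DMSO for 1 h at 25 °C. […] Complexes were resolved on 5% native PAGE in 0.5× TBE at 4 °C, 150 V. Inhibition was taken against the no-compound complex band (set as 100%); three runs, Hill-fit IC50.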

Homo sapiens [4] = organism: Homo sapiens; test: Effect on c-Myc DNA translocated chromosome product in human Raji cells assessed as decrease in amplification of exon-2 after 12 hrs by RT-PCR method; format: cell-based
Summary of the method: (§1)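 RAJI cells, which retain NHE III1, and CA46 cells, which lack NHE III1 and the P1/P2 promoters, were exposed to graded compound concentrations for 12 h. Total RNA (2 μg) was reverse-transcribed with oligo dT18 and M-MLV. c-MYC exons 1 and 2, NM23-H2 and β-actin were amplified by real-time PCR against untreated cells. Three repeats were done; two-tailed unpaired t-test.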

Homo sapiens [5] = organism: Homo sapiens; test: Stabilization of c-Myc G-quadruplex DNA in human CA46 cells assessed as decrease in amplification of exon-1 up to 4 uM after 12 hrs by RT-PCR method; format: cell-based
Summary of the method: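 Exon-specific assay: RAJI and CA46 cells exposed to various ligand concentrations for 12 h; total RNA (2 μg) reverse-transcribed with oligo dT18 and M-MLV (42 °C 1 h). c-MYC exon 1 and exon 2, NM23-H2 and β-actin amplified by real-time PCR, products run on 1% agarose; untreated cells as control; three repeats, two-tailed unpaired t test.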

Homo sapiens [6] = organism: Homo sapiens; test: Effect on c-Myc DNA translocated chromosome product in human CA46 cells assessed as decrease in amplification of exon-2 up to 4 uM after 12 hrs by RT-PCR method; format: cell-based; summary of the method: as §1
Raji [7] = test: Effect on NM23-H2 transcription level in human Raji cells up to 4 uM after 12 hrs by RT-PCR method; format: functional, cell-based
Homo sapiens [8] = organism: Homo sapiens; test: Stabilization of c-Myc G-quadruplex DNA in human Raji cells assessed as downregulation of c-Myc protein level at 1 uM by Western blot method; format: cell-based; conditions: TDE = time-dependent effect
Summary of the method: (§2)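 Western blot of RAJI cells treated either with 1 μM for 6, 12, 24 and 48 h or with graded concentrations for 6 h. Lysed in 1% NP-40, 50 μg protein/lane on 3–12% SDS-PAGE, nitrocellulose, probed for c-MYC, NM23-H2, GAPDH loading control, HRP secondary with ECL; untreated control, three replicates.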

Homo sapiens [9] = organism: Homo sapiens; test: Stabilization of c-Myc G-quadruplex DNA in human Raji cells assessed as downregulation of c-Myc protein level after 6 hrs by Western blot method; format: cell-based; summary of the method: as §2
Raji [10] = test: Antiproliferative activity against human Raji cells measured every 3 days up to 15 days; format: functional, cell-based
Summary of the method: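 RAJI cells (1.0 × 10^5 per well, six-well plates) were exposed every 3 days to a subcytotoxic ligand concentration or 0.1% DMSO. At each point cells were counted and viability checked, then flasks were reseeded at 1.0 × 10^5 cells. This continued for 15 days.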

Raji [11] = test: Cell cycle arrest in human Raji cells assessed as accumulation at G0/G1 phase after 6 hrs by propidium iodide staining based flow cytometry (reference value: 38.5%); format: functional
Raji [12] = test: Cell cycle arrest in human Raji cells assessed as accumulation at G2/M phase after 6 hrs by propidium iodide staining based flow cytometry (reference value: 24.4%); format: functional
Raji [13] = test: Cell cycle arrest in human Raji cells assessed as accumulation at S phase after 24 hrs by propidium iodide staining based flow cytometry (reference value: 32.2%); format: functional
Raji [14] = test: Cell cycle arrest in human Raji cells assessed as accumulation at G0/G1 phase after 48 hrs by propidium iodide staining based flow cytometry (reference value: 38.5%); format: functional
Raji [15] = test: Cell cycle arrest in human Raji cells assessed as accumulation at G2/M phase after 48 hrs by propidium iodide staining based flow cytometry (reference value: 24.4%); format: functional
Raji [16] = test: Induction of apoptosis in human Raji cells assessed as necrotic cells at 1 uM after 12 hrs by Annexin V-FITC/propidium iodide staining based flow cytometry relative to control; format: functional
Summary of the method: (§3)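 RAJI cells exposed to compound or control medium for 12 or 48 h were washed in PBS and resuspended in binding buffer. They were stained with FITC annexin V and PI for 15 min in the dark, and fluorescence was measured by flow cytometry.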

Raji [17] = test: Induction of apoptosis in human Raji cells assessed as late apoptotic cells at 0.5 uM after 48 hrs by Annexin V-FITC/propidium iodide staining based flow cytometry (reference value: 0.1%); format: functional; summary of the method: as §3
Raji [18] = test: Induction of apoptosis in human Raji cells assessed as necrotic cells at 0.5 uM after 48 hrs by Annexin V-FITC/propidium iodide staining based flow cytometry relative to control; format: functional; summary of the method: as §3
Raji [19] = test: Induction of apoptosis in human Raji cells assessed as late apoptotic cells at 1 uM after 48 hrs by Annexin V-FITC/propidium iodide staining based flow cytometry (reference value: 0.1%); format: functional; summary of the method: as §3
Raji [20] = test: Induction of apoptosis in human Raji cells assessed as downregulation of Cyclin D1 expression after 12 hrs by Western blot method; format: functional, cell-based
Summary of the method: (§4)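 After compound exposure (12 h for cell-cycle and apoptosis markers), RAJI cells were lysed in 1% NP-40 buffer. Protein at 50 μg per lane was run on 3–12% SDS-PAGE and transferred to nitrocellulose. Blots were probed with primary antibodies (GAPDH as loading reference) and detected with an HRP secondary and enhanced chemiluminescence.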

Raji [21] = test: Induction of apoptosis in human Raji cells assessed as downregulation of CDK4 expression after 12 hrs by Western blot method; format: functional, cell-based; summary of the method: as §4
Mus musculus = test: Toxicity in NOD/SCID nude mouse xenografted with human Raji cells assessed as reduction in body weight at 15 to 30 mg/kg, ip administered once daily for 2 weeks measured every day during compound dosing; format: organism-based; conditions: in vivo, 336 h
Summary of the method: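 NOD/SCID mice implanted subcutaneously in the underarm with 5 × 10^6 RAJI cells in 100 μL RPMI 1640 with 10% serum; tumours grown about 1 week, then mice randomized. Body weight recorded daily; organ weights taken at end.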

Kd [1]: 1.3 µM | inhibition [2]: > 80% | IC50 [3]: 1.56 µM
Compound: CN(C)CCCNc1c2ccccc2nc2c1oc1ccc(OCC3CCN(C)CC3)cc12
Activity (Homo sapiens [4]): Dose-dependent effect | Activity (Homo sapiens [5]): Active | Activity (Homo sapiens [6]): inactive | Activity (Raji [7]): inactive | Activity (Homo sapiens [8]): Tde | Activity (Homo sapiens [9]): Dose-dependent effect | Activity (Raji [10]): Dose-dependent effect | Activity (Raji [11]): 50.2% | Activity (Raji [12]): 26.8% | Activity (Raji [13]): 19.4% | Activity (Raji [14]): 57.1% | Activity (Raji [15]): 16.6% | Activity (Raji [16]): 0% | Activity (Raji [17]): 0.7% | Activity (Raji [18]): 0% | Activity (Raji [19]): 37% | Activity (Raji [20]): Dose-dependent effect | Activity (Raji [21]): Dose-dependent effect | Activity (Mus musculus): Non-Toxic
